The results in this text go back to ChEMBL document CHEMBL4825680, “Structure-based discovery of potent and selective small-molecule inhibitors targeting signal transducer and activator of transcription 3 (STAT3)” (Eur J Med Chem, 2021).

Data set [1] can be described thus: Metabolic stability in human liver microsomes assessed as half life at 0.1 uM preincubated for 10 mins followed by NADPH addition and measured upto 60 mins by LC-MS/MS analysis. It is filed as ADME, Microsome. The conditions noted are these: time <=70 min. Summed up:
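Microsomes at 0.33 mg/mL in 0.1 M Tris pH 7.4 with 5 mM MgCl2; compound final 0.1 μM (0.01% DMSO, 0.005% BSA). Preincubated 10 min at 37 °C, then started with 1 mM NADPH. Sampled at 0, 7, 17, 30 and 60 min and quenched with cold methanol. Centrifuged, then analysed by LC-MS/MS.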
In general terms: Liver microsomes are vesicles of endoplasmic reticulum, rich in cytochrome P450 enzymes.

The test system of a further data set is MDA231-LM2-4175. Kind of data set: Antitumor activity against human MDA231-LM2-4175 cells xenografted in mouse assessed as reduction in pY705-STAT3 expression at 5 to 15 mg/kg, iv administered once daily for 20 days by Western blotting analysis. It is filed as functional, organism-based. The conditions noted are these: dose 5-15 mg/kg, time 20.0 day. (In general: In xenograft studies the graft and the host belong to different species.)

In data set [2] the target is T1, Signal transducer and activator of transcription 1-alpha/beta (Homo sapiens) (UniProt P42224).
T1 sequence (whole entry): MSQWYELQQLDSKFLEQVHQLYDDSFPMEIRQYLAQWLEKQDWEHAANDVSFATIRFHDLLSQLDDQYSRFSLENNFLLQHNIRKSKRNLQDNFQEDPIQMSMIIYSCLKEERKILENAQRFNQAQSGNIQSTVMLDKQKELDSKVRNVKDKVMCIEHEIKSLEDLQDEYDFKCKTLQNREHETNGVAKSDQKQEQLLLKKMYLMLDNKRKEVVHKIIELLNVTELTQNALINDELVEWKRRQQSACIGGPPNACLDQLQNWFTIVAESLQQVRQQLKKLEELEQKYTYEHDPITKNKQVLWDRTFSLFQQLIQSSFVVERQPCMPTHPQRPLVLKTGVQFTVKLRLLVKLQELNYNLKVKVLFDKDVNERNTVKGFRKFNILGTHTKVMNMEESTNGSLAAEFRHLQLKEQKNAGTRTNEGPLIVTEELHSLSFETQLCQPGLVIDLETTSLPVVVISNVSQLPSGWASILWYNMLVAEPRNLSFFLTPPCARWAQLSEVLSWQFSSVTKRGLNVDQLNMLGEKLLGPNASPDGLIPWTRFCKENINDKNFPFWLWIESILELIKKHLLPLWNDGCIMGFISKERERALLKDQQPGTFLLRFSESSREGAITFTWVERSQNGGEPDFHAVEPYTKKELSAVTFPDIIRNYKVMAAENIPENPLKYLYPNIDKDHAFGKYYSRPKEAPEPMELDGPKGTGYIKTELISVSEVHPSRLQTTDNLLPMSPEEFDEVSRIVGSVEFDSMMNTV
Kind of data set: Inhibition of STAT1 phosphorylation at Y701 residue in human HCC70 cells at 0.3 to 3 uM after 3 hrs by Western blotting analysis. To be noted: dose 0.3-3 µM. In kind it is cell-based. A general note: In western blotting, separated proteins are transferred to a membrane and probed.

The subject of the next data set is HCC70. Kind of data set: Effect on total STAT1 level in human HCC70 cells at 0.3 to 3 uM after 3 hrs by Western blotting analysis. To be noted: dose 0.3-3 µM. It is filed as functional, cell-based. Summed up:
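Breast cancer cells were treated with vehicle (0.1% DMSO) or compound, then lysed in RIPA with PMSF and phosphatase inhibitors. 20–50 μg protein was run on 8 or 12% SDS-PAGE, blotted to PVDF, blocked in 5% BSA, probed with primary antibodies overnight at 4 °C, then HRP secondaries, with ECL detection.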

Data set [3] concerns the target T2, Signal transducer and activator of transcription 3 (Homo sapiens, UniProt P40763). Kind of data set: Inhibition of Flag-tagged STAT3 dimerization (unknown origin) expressed in HEK293T cells preincubated for 3 hrs followed by IL-3 stimulation by immunoprecipitation analysis. It is filed as cell-based. The conditions noted are these: dose 1-3 µM.
In data set [4] the target is T2, Signal transducer and activator of transcription 3. Kind of data set: Inhibition of STAT3 DNA binding in human MDA-MB-468 cells at 0.3 to 1 uM after 3 hrs by EMSA analysis. To be noted: dose 0.3-1 µM. It is filed as cell-based. Summed up:
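Cells exposed to vehicle or compound for 3 h. Nuclear extracts prepared and BCA-quantified. Nuclear protein (8–10 µg) incubated with biotinylated STAT3 or STAT5 probe, resolved on 6% native polyacrylamide gel, transferred to nylon membrane and detected with a gel-shift kit.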

The target is the same in data set [5]. As to the kind of experiment: Inhibition of STAT3 in human MDA231-LM2-4175 cells assessed as downregulation of Bcl-xL expression at 0.3 to 3 uM after 24 hrs by western blot analysis. It is filed as cell-based. The conditions noted are these: dose 0.3-3 µM. Put shortly: (§1)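 TNBC cells given vehicle (0.1% DMSO) or graded compound levels for 24 h, lysed in RIPA with PMSF and phosphatase inhibitors. BCA-quantified lysate (20–50 µg) run on SDS-PAGE, transferred to PVDF, blocked in 5% BSA. Probed overnight at 4 °C for Bcl-xL, Mcl-1 and c-Myc, with β-actin. HRP secondary, ECL detection. Three independent experiments.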

Data set [6] has the same target. Kind of data set: Inhibition of STAT3 in human MDA231-LM2-4175 cells assessed as downregulation of Mcl-1 expression at 0.3 to 3 uM after 24 hrs by western blot analysis. In kind it is cell-based. To be noted: dose 0.3-3 µM. Summed up: as §1
The subject of another data set is H9c2. Kind of data set: Antiproliferative activity against rat H9C2 cells assessed as reduction in cell viability after 72 hrs by CCK8 assay. In kind it is cell-based. The conditions noted are these: H9c2, 72 h. Put shortly:
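Cells seeded at 1000–8000 per well were grown overnight, then exposed to 0.1–100 μM compound or 0.1% DMSO vehicle for 72 h. CCK-8 was added for 0.5–4 h at 37 °C and absorbance read at 480 nm. Viability = (OD compound − blank)/(OD vehicle − blank) × 100, with medium as blank. IC50 fitted from three independent experiments.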

The subject of data set [7] is MDA-MB-231. As to the kind of experiment: Inhibition of colony formation in human MDA-MB-231 cells at 0.3 uM after 10 to 15 days by crystal violet staining based assay. In kind it is functional, cell-based. To be noted: time 10-15 day. Summed up: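 Cells seeded at 0.5×10^3–1×10^3 per well; compound added the next day. Medium and compound renewed every 2–3 days. After about 10–15 days, colonies fixed with 4% paraformaldehyde, stained with crystal violet, scanned and quantified by image analysis. Triplicate.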

Data set [8] in a line: Induction of apoptosis in human MDA231-LM2-4175 cells assessed as necrotic cells at 1 uM after 48 hrs by Annexin-V-FITC/propidium iodide staining based flow cytometric analysis (reference value: 0.531%). It is filed as functional.
The subject of data set [9] is MDA-MB-231. As to the kind of experiment: Inhibition of cell invasion in human MDA-MB-231 cells incubated for 12 hrs by crystal violet staining based transwell assay. The conditions noted are these: dose 1-3 µM. It is filed as functional. Summed up: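 Cells seeded at 1.5×10^4–3×10^4 per well in the upper chamber of 8.0 µm pore Transwell inserts and treated with graded compound for 12 h. Non-invading cells removed with cotton. Invaded cells fixed in 4% paraformaldehyde, stained with crystal violet, photographed and counted. Triplicate.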

A short description of data set [10]: AUC(0 to infinity) in Sprague-Dawley rat at 10 mg/kg, po measured up to 24 hrs by LC-MS/MS analysis. In kind it is ADME, organism-based. The conditions noted are these: in vivo. Also noted: route oral, dose 10 mg/kg, time <=24. Put shortly:
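Male SD rats given a single oral dose of 10 mg/kg in DMSO/0.5% HPMC (5/95, v/v). Blood was drawn at 0.25, 0.5, 1, 2, 4, 8 and 24 h, and plasma was analysed by LC-MS/MS on a BEH phenyl column with a formic acid water/acetonitrile mobile phase.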

The source made the active and inactive calls. The rule behind the calls is not given here.

As a reminder, the half-life is the time in which the quantity being followed falls by half. The term IC50 denotes the concentration that inhibits the measured activity by half. Usually AUC(0-inf) stands for total exposure, with the tail of the curve extrapolated.

T2 sequence (P40763 whole entry): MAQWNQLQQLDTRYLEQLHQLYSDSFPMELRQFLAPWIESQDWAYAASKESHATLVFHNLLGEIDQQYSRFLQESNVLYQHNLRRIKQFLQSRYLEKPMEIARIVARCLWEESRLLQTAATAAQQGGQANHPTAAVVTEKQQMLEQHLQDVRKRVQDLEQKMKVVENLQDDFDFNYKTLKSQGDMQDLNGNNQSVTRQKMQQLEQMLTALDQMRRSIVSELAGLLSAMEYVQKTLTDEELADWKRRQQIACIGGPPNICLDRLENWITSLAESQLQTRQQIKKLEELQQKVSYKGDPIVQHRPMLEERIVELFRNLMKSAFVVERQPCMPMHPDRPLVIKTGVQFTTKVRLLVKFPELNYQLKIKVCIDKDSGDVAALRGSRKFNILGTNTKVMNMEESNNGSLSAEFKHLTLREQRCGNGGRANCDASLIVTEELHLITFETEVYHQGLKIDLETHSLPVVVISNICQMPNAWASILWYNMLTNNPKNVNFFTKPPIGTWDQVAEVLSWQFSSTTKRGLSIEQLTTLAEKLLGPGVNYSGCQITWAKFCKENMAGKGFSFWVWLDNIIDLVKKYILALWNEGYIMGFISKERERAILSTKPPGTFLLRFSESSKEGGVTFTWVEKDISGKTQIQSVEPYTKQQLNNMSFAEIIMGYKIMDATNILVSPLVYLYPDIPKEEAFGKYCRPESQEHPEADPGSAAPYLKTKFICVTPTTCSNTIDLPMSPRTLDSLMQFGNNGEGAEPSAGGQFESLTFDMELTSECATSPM

As for `O=C(Cc1c(-c2ccccc2)nc2ccccn12)Nc1ccc2c(c1)S(=O)(=O)C=C2`, the half-life at 0.1 µM in [1] came out at 24.2 min. For the same molecule, in the data set with MDA231-LM2-4175, the outcome was Active. The inhibition result in data set [2] was “inactive”. The result with HCC70 was inactive. Besides, the inhibition entry (in data set [3]; with MDA-MB-231 [9]) was “Dose-Dependent Effect” in each case. The inhibition entry (in data set [4]; in data set [5]; in data set [6]; in the data set with MDA-MB-231 [7]) was “Active” throughout. The half-maximal inhibitory concentration (IC50) with H9c2 worked out at 6.79 µM. Also, the Activity in data set [8] stood at 1.1%. Further, in [10], the AUC(0-inf) amounted to 56.1 ng·h/mL.
